Results: ChEMBL document CHEMBL6134769, “Discovery of N-substituted-2-oxoindolin benzoylhydrazines as c-MET/SMO modulators in EGFRi-resistant non-small cell lung cancer” (RSC Med Chem, 2025)
pKi: −log10 of the molar value. The source made the active and inactive calls. The calls are words filed in the database; no cut-off is given here.

Columns and labels:
[1] = biological target: Epidermal growth factor receptor (Homo sapiens) (UniProt P00533); assay: Inhibition of human N-terminal GST-fused EGFR cytoplasmic domain (669 to 1210 (end)residues) expressed in baculovirus expression system at 20 uM measured after 1 hr in presence of peptide substrate and ATP by off-chip mobility shift assay relative to control
Epidermal growth factor receptor (Homo sapiens), sequence (P00533 whole entry, the tested form may be a part): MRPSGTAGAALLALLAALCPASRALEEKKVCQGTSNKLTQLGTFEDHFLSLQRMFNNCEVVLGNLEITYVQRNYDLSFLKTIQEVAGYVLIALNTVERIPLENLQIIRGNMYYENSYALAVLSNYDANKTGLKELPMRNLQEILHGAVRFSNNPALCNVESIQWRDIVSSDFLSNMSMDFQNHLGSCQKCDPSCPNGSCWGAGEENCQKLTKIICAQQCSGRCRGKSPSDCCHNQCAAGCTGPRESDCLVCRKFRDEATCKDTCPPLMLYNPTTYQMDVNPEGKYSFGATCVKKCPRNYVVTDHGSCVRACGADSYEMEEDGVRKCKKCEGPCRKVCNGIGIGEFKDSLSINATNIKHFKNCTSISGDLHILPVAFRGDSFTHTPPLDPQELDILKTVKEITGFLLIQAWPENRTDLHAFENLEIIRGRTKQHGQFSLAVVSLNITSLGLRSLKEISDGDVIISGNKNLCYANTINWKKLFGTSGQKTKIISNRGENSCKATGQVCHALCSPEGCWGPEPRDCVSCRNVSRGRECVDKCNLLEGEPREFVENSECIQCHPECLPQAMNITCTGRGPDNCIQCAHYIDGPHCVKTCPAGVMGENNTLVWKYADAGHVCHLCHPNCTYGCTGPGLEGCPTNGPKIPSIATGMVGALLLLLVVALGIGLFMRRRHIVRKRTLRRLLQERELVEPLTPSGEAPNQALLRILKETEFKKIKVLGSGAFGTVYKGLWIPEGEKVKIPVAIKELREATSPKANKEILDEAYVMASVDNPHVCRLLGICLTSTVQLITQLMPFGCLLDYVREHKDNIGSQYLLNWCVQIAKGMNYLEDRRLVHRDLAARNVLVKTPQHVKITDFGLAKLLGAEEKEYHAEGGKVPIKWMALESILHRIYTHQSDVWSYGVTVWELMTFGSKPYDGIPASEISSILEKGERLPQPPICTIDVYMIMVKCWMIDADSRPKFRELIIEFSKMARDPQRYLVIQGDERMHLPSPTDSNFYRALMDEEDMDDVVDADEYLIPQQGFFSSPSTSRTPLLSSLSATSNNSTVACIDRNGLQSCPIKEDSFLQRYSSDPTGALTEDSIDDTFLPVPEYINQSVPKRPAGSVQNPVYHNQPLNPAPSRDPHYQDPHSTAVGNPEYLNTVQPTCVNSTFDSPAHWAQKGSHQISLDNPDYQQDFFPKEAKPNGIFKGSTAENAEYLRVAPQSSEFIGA
Outline: (§1)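 Off-chip mobility shift assay. Product and substrate peptides were separated; activity was taken as P/(P+S). Complete reaction was set as 0% inhibition and enzyme-free background as 100%. Run in triplicate, mean ± SD.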

[2] = biological target: T1, Ephrin type-B receptor 4 (Homo sapiens) (UniProt P54760); assay: Inhibition of human N-terminal GST-fused EPHB4 cytoplasmic domain (577 to 987 (end)residues) expressed in baculovirus expression system at 20 uM measured after 1 hr in presence of peptide substrate and ATP by off-chip mobility shift assay relative to control; outline: as §1
T1 sequence (whole entry): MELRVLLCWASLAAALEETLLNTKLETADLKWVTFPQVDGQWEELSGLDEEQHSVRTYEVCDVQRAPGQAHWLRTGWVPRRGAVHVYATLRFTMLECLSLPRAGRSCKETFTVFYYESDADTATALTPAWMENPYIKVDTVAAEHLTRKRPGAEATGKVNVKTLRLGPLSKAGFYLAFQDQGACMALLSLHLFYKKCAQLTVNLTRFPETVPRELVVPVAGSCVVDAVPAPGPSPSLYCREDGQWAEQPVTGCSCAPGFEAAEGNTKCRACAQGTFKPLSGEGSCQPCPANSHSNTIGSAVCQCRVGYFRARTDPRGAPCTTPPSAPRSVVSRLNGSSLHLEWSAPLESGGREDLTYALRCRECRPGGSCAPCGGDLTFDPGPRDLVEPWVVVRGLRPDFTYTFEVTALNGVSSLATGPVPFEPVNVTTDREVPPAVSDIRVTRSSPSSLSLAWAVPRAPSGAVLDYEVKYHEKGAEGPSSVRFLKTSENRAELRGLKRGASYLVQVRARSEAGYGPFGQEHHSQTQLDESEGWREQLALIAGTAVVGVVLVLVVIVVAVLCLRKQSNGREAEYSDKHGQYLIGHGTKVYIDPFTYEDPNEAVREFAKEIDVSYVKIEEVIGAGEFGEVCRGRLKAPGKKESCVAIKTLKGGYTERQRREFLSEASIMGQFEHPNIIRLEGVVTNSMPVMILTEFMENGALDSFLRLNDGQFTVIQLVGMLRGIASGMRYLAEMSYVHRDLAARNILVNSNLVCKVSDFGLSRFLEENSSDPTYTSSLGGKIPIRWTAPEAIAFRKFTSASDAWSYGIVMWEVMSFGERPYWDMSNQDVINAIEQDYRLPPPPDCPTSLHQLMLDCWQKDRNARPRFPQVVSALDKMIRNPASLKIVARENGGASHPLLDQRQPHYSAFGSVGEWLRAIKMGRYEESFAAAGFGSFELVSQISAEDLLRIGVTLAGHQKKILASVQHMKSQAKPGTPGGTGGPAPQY

[3] = biological target: T2, Tyrosine-protein kinase ITK/TSK (Homo sapiens) (UniProt Q08881); assay: Inhibition of human full-length N-terminal GST-fused ITK (2 to 620 (end)residues) expressed in baculovirus expression system at 20 uM measured after 1 hr in presence of peptide substrate and ATP by off-chip mobility shift assay relative to control; outline: as §1
T2 sequence (whole entry): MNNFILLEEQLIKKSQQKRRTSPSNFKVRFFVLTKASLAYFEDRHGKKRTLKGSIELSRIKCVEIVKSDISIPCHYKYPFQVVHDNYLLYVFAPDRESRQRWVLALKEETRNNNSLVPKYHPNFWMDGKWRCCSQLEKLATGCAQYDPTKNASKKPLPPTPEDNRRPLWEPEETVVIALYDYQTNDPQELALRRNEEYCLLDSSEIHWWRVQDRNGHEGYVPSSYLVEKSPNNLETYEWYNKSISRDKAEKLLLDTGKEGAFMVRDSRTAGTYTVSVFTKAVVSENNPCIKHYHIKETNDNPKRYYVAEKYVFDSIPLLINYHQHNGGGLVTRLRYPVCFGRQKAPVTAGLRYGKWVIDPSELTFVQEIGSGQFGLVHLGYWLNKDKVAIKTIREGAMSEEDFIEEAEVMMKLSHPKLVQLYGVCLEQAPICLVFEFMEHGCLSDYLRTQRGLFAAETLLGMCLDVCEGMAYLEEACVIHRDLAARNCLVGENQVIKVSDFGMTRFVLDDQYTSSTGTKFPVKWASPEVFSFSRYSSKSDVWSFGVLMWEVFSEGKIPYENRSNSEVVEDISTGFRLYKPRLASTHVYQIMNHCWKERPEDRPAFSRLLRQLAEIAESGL

[4] = biological target: Vascular endothelial growth factor receptor 2 (Homo sapiens) (UniProt P35968); assay: Inhibition of human N-terminal GST-fused KDR cytoplasmic domain (790 to 1356 (end)residues) expressed in baculovirus expression system at 20 uM measured after 1 hr in presence of peptide substrate and ATP by off-chip mobility shift assay relative to control; outline: as §1
Vascular endothelial growth factor receptor 2 (Homo sapiens), sequence (P35968 whole entry, the tested form may be a part): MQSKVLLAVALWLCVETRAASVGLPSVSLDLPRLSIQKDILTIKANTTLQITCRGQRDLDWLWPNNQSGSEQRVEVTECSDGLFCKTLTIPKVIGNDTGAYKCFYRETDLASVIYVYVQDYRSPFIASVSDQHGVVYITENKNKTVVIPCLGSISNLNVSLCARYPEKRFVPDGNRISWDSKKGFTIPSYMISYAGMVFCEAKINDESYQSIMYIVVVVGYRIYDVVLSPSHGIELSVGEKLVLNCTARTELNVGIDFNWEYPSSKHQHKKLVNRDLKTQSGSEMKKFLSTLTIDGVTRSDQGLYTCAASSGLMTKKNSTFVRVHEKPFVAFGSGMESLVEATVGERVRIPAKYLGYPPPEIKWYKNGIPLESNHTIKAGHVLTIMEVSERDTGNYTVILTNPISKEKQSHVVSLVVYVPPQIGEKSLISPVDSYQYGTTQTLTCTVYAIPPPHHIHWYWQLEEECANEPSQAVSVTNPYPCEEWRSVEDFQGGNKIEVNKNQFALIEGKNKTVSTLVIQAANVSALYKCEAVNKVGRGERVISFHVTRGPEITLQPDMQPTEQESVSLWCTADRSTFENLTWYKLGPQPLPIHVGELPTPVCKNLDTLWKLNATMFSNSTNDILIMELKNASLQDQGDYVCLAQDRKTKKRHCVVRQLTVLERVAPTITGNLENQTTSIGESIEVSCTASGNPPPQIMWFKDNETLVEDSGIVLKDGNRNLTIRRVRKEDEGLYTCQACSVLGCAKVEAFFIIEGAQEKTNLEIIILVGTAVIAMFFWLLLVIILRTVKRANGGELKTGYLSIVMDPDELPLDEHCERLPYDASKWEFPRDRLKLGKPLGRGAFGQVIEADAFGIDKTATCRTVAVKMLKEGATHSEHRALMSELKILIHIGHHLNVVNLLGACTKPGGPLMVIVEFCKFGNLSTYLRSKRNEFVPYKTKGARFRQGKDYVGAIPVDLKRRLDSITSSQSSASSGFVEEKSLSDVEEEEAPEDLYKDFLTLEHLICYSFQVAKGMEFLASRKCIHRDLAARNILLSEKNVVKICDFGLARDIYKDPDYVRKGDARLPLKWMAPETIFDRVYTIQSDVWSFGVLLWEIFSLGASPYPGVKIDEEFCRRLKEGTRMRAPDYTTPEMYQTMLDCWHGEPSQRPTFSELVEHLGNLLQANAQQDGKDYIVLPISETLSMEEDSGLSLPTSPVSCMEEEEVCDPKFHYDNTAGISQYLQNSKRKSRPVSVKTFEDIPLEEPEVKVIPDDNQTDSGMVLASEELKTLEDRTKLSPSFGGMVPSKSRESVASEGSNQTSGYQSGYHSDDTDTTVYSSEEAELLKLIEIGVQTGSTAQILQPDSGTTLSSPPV

[5] = biological target: Tyrosine-protein kinase Lck (Homo sapiens) (UniProt P06239); assay: Inhibition of human full-length N-terminal GST-fused LCK (1 to 509 (end)residues) expressed in baculovirus expression system at 20 uM measured after 1 hr in presence of peptide substrate and ATP by off-chip mobility shift assay relative to control; outline: as §1
Tyrosine-protein kinase Lck (Homo sapiens), sequence (P06239 2-509 limits assumed): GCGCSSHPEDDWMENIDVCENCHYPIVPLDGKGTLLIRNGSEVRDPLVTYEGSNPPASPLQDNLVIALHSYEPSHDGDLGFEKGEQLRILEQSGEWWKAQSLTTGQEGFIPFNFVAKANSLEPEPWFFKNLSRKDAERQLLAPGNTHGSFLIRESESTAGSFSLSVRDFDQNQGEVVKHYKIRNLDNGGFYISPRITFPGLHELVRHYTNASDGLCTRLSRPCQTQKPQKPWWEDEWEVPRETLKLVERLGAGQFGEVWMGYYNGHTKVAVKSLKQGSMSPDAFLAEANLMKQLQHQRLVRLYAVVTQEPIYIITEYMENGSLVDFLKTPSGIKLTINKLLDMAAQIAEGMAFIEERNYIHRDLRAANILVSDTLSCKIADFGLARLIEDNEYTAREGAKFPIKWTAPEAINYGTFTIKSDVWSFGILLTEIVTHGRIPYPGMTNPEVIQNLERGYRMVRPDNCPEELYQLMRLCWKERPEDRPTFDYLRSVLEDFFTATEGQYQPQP

[6] = Inhibition of human full-length N-terminal GST-fused SRC (1 to 536 (end)residues) expressed in baculovirus expression system at 20 uM measured after 1 hr in presence of peptide substrate and ATP by off-chip mobility shift assay relative to control; outline: as §1
[7] = biological target: Tyrosine-protein kinase SYK (Homo sapiens) (UniProt P43405); assay: Inhibition of human full-length N-terminal GST-fused SYK (1 to 635 (end)residues) expressed in baculovirus expression system at 20 uM measured after 1 hr in presence of peptide substrate and ATP by off-chip mobility shift assay relative to control; outline: as §1
Protein smoothened [8] = biological target: T3, Protein smoothened (Homo sapiens, UniProt Q99835); assay: Displacement of [3H]-cyclopamine from SMO receptor (unknown origin) expressed in HEK293T cell membranes measured after 4 hrs by liquid scintillation spectrometry.; design: species or system Cell membrane
T3 sequence (Q99835 whole entry): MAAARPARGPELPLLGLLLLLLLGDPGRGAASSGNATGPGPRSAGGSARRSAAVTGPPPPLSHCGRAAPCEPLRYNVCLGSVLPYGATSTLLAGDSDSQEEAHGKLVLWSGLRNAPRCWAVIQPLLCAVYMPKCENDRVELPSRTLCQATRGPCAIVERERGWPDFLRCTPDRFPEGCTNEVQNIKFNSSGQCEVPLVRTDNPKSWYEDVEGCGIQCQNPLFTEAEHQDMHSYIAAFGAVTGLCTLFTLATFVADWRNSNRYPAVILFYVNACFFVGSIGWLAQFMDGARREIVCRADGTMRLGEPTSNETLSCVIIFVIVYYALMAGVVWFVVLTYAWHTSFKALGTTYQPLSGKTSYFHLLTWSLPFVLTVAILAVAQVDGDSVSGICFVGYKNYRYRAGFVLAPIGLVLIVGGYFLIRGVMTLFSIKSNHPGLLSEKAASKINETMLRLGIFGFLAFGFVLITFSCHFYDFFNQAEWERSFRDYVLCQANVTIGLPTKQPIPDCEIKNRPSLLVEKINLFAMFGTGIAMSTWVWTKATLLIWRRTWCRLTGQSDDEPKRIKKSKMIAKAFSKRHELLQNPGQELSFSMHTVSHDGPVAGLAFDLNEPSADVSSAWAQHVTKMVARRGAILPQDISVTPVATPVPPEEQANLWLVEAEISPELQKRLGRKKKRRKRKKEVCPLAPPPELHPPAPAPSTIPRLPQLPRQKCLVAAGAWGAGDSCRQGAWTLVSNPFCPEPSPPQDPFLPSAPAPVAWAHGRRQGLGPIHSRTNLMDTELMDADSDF
Outline: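 Incubation of 15 μg HEK293T-WT SMO membranes (Kd 20 nM, Bmax 6.2 pmol/mg) with 25 nM [3H]-cyclopamine and varied compound, 4 h at RT, in 50 mM HEPES, 5 mM MgCl2, 0.02% BSA. Nonspecific binding was taken with 25 μM compound plus vismodegib. Bound ligand was separated on PEI-soaked GF/C filters, washed with ice-cold PBS/0.01% Triton X-100, and counted by scintillation; IC50 converted to Ki by Cheng–Prusoff.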

Protein smoothened [9] = biological target: T3, Protein smoothened; assay: Inhibition of SMO in human HCC827 Gefitinib-resistant (GR) cells assessed as reduction in GLI1 expression at antiproliferative IC50 measured after 72 hrs by Western blot analysis; assay type: functional, cell-based; conditions: HCC827 Gefitinib-resistant (GR) cell
Protein smoothened [10] = biological target: T3, Protein smoothened; assay: Inhibition of SMO in human PC9-OR cells assessed as reduction in GLI1 expression at antiproliferative IC50 measured after 72 hrs by Western blot analysis; assay type: functional, cell-based

Work on `Cc1ccc(NC(=O)CN2C(=O)/C(=N\NC(=O)c3cc(Br)ccc3O)c3ccc(Cl)cc32)cc1` yielded an inhibition [1] of 72.9%, an inhibition [2] of 63% and an inhibition [3] of 58.9%. For the same molecule, the inhibition [4] was 66.6%, the inhibition [5] was 71.5% and the inhibition [6] was 64.3%. The inhibition [7] was 49.4%, the pKi (Protein smoothened [8]) was 7.55 and the “GLI1 expression reduction (qualitative)” value (Protein smoothened [9]) was “Active”. The inhibition (Protein smoothened [10]) was “Active”.

With `Cc1ccc(NC(=O)CN2C(=O)/C(=N\NC(=O)c3cc(Br)ccc3O)c3ccccc32)cc1` the inhibition [1] was 85.2%, the inhibition [2] was 93.3% and the inhibition [3] was 70.3%. The inhibition [4] was 81.4%, the inhibition [5] was 84.8% and the inhibition [6] was 49.3%. For the same molecule, the inhibition [7] was 91.9%, the pKi (Protein smoothened [8]) was 6.73 and the “GLI1 expression reduction (qualitative)” value (Protein smoothened [9]) was “Active”. The inhibition (Protein smoothened [10]) was “Active”.

`O=C(CN1C(=O)/C(=N\NC(=O)c2cc(Br)ccc2O)c2c(Br)cccc21)Nc1ccc([N+](=O)[O-])cc1` gave an inhibition [1] of 69.3%, an inhibition [2] of 70.8% and an inhibition [3] of 56.7%. The inhibition [4] was 61.2%, the inhibition [5] was 66.8% and the inhibition [6] was 50.7%. The inhibition [7] was 89.7%, the pKi (Protein smoothened [8]) was 8.05 and the “GLI1 expression reduction (qualitative)” value (Protein smoothened [9]) was “Active”. The inhibition (Protein smoothened [10]) was “Active”.

For `Cc1ccc(NC(=O)CN2C(=O)/C(=N\NC(=O)c3cc(Br)ccc3O)c3ccc(Br)cc32)cc1`, the inhibition [1] was 70.9%, the inhibition [2] was 62.5% and the inhibition [3] was 52.8%. It also gave an inhibition [4] of 63.5%, an inhibition [5] of 69.3% and an inhibition [6] of 56.5%. The inhibition [7] was 54.1%, the pKi (Protein smoothened [8]) was 7.96 and the “GLI1 expression reduction (qualitative)” value (Protein smoothened [9]) was “Active”. The inhibition (Protein smoothened [10]) was “Active”.
